Laboratory results from ChEMBL document CHEMBL5143735, “Design, Synthesis, and Characterization of [18F]mG2P026 as a High-Contrast PET Imaging Ligand for Metabotropic Glutamate Receptor 2” (J Med Chem, 2022).

Experiments:
[1] = biological target: Metabotropic glutamate receptor 5 (Homo sapiens, UniProt P41594); assay: Agonist activity at mGlu5 receptor (unknown origin) expressed in human Flp-In-T-REx-293 cells by Ca2+ mobilization assay
[2] = biological target: Metabotropic glutamate receptor 8 (Homo sapiens, UniProt O00222); assay: Agonist activity at mGlu8 receptor (unknown origin) expressed in human Flp-In-T-REx-293 cells by luciferase based GloSensor cAMP Assay; assay type: functional, cell-based, HEK293
Method in brief: (§1)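 Tetracycline-inducible Flp-In T-REx-293 cells stably carrying mGluR4, mGluR6 or mGluR8, grown in DMEM with 10% FBS, hygromycin B and blasticidin at 37 °C, 5% CO2. Gi/o-coupled receptor activation read as intracellular cAMP change by split-luciferase GloSensor biosensor. EC50 from four-parameter logistic fit of concentration–response curves; each assay run at least three times.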

[3] = biological target: Metabotropic glutamate receptor 4 (Homo sapiens, UniProt Q14833); assay: Agonist activity at mGlu4 receptor (unknown origin) expressed in human Flp-In-T-REx-293 cells by luciferase based GloSensor cAMP Assay; assay type: functional, cell-based, HEK293
Method in brief: as §1

[4] = biological target: Metabotropic glutamate receptor 1 (Homo sapiens, UniProt Q13255); assay: Agonist activity at mGlu1 receptor (unknown origin) expressed in human Flp-In-T-REx-293 cells by Ca2+ mobilization assay
[5] = biological target: Metabotropic glutamate receptor 6 (Homo sapiens, UniProt O15303); assay: Agonist activity at mGlu6 receptor (unknown origin) expressed in human Flp-In-T-REx-293 cells by luciferase based GloSensor cAMP Assay; assay type: functional, cell-based, HEK293
Method in brief: as §1

[6] = Unbound fraction in cynomolgus monkey plasma measured upto 140 mins by ultracentrifugation
in vivo [7] = details: cynomolgus monkey, whole blood and plasma
in vivo [8] = details: cynomolgus monkey, plasma

Metabotropic glutamate receptor 8, sequence (O00222 whole entry): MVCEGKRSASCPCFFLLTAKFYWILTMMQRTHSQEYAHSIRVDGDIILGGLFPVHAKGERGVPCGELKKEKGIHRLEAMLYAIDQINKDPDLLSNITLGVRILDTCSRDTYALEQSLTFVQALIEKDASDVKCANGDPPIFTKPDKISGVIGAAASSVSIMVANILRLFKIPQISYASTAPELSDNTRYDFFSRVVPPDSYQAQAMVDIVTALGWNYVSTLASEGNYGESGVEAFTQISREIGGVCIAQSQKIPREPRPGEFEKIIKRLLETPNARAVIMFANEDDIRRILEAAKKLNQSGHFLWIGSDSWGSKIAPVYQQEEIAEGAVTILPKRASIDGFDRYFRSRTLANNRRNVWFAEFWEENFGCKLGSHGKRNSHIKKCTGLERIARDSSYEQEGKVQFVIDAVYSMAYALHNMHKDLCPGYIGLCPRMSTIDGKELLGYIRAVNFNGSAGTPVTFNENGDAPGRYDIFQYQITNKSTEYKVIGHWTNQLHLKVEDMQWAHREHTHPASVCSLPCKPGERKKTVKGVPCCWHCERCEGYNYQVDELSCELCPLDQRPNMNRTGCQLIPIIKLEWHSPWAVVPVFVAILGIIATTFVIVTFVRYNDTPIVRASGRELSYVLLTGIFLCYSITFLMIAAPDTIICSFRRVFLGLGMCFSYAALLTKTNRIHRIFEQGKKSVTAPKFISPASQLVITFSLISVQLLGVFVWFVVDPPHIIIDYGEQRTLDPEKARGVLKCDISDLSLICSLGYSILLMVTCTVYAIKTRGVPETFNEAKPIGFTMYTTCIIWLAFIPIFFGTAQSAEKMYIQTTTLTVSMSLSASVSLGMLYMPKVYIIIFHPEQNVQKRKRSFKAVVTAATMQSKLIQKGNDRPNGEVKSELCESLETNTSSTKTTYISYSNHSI
Metabotropic glutamate receptor 5, sequence (P41594 whole entry): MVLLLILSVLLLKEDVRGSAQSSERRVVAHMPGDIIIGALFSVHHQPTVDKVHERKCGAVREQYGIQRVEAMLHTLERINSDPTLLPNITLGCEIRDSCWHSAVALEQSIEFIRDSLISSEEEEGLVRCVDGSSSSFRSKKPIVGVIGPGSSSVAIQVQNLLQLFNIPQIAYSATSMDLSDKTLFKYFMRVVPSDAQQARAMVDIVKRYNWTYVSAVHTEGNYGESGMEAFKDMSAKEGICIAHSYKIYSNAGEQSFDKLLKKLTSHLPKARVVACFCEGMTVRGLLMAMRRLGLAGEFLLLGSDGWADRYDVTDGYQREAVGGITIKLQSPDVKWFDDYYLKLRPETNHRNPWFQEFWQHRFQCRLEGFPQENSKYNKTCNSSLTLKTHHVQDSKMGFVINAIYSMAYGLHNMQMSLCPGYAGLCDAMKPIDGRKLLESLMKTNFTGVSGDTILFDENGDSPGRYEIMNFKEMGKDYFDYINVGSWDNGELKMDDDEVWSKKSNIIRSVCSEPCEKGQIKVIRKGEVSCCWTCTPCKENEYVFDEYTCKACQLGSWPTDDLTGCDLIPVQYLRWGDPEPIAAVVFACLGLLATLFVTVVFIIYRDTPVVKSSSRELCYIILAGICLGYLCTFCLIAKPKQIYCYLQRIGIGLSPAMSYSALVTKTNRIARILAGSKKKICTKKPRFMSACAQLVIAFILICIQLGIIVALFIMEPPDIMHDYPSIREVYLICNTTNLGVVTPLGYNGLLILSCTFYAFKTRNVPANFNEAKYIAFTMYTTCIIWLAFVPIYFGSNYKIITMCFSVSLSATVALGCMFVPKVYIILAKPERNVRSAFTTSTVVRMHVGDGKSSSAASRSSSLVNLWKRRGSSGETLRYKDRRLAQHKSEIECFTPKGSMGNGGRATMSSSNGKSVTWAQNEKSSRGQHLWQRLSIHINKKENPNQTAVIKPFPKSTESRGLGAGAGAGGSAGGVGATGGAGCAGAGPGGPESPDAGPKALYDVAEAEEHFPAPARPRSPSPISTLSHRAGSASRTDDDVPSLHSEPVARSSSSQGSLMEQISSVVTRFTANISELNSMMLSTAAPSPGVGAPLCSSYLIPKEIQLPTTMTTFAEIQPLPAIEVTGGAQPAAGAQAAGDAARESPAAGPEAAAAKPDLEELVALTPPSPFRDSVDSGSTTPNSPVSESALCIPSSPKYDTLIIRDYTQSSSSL
Metabotropic glutamate receptor 6, sequence (O15303 whole entry): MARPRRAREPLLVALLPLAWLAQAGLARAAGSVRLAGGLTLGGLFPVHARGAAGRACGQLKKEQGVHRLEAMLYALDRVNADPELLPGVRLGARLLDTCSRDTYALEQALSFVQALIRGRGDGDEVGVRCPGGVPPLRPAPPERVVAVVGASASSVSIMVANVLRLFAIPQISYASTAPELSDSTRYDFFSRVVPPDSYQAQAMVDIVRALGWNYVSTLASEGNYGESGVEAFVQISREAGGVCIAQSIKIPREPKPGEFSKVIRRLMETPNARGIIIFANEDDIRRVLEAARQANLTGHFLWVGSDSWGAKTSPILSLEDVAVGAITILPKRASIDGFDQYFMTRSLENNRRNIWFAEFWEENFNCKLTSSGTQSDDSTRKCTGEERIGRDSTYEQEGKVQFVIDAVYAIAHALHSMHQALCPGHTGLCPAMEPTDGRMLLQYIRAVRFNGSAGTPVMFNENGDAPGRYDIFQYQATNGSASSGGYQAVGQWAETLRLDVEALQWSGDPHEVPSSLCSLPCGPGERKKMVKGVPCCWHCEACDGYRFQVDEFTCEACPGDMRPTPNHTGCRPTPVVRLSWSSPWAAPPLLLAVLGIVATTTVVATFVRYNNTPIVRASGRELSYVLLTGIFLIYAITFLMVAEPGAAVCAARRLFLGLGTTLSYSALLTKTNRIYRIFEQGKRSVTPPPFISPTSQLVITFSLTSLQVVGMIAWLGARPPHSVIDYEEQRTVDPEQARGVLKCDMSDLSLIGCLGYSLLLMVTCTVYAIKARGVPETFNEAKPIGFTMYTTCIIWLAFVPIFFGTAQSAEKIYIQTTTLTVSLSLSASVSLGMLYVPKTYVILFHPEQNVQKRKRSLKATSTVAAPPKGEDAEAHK
Metabotropic glutamate receptor 4, sequence (Q14833 whole entry): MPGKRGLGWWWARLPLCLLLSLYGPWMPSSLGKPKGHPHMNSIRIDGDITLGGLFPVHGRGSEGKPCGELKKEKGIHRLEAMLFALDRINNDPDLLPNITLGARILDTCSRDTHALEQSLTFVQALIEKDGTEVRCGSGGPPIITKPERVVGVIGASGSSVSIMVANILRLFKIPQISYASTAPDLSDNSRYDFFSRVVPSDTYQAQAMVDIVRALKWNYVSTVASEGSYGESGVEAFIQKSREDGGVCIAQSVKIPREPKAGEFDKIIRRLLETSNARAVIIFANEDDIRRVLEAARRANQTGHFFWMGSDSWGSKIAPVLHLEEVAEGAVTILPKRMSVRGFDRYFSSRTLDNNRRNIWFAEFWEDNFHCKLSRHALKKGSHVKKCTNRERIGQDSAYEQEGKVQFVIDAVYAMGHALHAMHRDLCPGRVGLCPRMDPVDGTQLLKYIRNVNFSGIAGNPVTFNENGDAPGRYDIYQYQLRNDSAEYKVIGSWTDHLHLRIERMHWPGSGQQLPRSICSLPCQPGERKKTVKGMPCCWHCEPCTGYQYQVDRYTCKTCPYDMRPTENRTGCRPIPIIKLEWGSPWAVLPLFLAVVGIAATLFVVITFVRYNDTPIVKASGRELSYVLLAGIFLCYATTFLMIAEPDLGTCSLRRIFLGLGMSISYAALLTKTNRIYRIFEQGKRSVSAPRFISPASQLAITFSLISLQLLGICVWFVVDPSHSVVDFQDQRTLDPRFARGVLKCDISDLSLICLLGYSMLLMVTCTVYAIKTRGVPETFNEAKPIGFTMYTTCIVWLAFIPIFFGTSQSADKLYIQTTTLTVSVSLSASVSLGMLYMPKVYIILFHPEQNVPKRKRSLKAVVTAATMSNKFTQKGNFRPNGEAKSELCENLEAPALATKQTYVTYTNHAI
Metabotropic glutamate receptor 1, sequence (Q13255 whole entry): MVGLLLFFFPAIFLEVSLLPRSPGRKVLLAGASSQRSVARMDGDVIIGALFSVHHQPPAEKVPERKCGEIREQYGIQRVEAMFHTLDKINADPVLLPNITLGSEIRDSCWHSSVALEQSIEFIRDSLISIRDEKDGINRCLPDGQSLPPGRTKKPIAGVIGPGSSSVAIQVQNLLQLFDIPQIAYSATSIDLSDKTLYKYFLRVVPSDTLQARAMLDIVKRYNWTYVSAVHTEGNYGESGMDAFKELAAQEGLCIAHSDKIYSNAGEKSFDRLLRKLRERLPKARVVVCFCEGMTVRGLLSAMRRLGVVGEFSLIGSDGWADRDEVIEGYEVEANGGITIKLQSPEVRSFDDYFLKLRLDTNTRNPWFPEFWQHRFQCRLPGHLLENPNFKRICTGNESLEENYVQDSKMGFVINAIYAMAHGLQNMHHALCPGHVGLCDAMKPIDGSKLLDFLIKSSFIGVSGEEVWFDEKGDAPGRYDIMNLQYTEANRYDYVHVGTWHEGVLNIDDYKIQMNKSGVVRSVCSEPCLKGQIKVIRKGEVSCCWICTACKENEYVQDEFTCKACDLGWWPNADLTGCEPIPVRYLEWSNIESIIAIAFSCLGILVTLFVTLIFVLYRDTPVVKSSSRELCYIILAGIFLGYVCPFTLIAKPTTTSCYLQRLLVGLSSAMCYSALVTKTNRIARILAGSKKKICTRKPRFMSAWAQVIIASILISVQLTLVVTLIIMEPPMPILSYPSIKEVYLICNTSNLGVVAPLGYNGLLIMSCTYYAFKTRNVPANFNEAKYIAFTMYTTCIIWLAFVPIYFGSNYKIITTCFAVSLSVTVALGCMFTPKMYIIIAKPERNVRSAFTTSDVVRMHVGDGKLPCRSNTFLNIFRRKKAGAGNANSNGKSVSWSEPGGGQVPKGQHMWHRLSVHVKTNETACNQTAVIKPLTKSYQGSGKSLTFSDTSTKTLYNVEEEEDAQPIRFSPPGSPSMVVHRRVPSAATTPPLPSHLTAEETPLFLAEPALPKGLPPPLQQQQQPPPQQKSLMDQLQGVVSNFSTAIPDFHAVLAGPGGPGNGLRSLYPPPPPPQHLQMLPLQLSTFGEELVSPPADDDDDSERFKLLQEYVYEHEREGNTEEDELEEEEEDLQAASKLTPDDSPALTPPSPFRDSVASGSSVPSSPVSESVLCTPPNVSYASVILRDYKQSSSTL

Row | Structure (SMILES) | EC50 [1] [µM] | EC50 [2] [µM] | EC50 [3] [µM] | EC50 [4] [µM] | EC50 [5] [µM] | fraction unbound at 2.333 h [6] | blood plasma ratio at 11 min (in vivo [7]) | remaining at 1.5 h (in vivo [8]) [%]
1 | Fc1cc(Cl)ccc1N1CCN(Cc2ccn3c(CC4CC4)nnc3c2C(F)(F)F)CC1 | > 10 | > 10 | > 10 | > 10 | > 10 | – | – | –
2 | Fc1ccc(N2CCN(Cc3ccn4c(CC5CC5)nnc4c3C(F)(F)F)CC2)c(Cl)c1 | > 10 | > 10 | > 10 | > 10 | > 10 | – | – | –
3 | FC(F)(F)c1c(CN2CCC(c3ccc([18F])cc3Cl)CC2)ccn2c(CC3CC3)nnc12 | – | – | – | – | – | 0.12 | 1.12 | 49.3

The next lines start with the values.

Row | EC50 [1] [µM] | EC50 [2] [µM] | EC50 [3] [µM] | EC50 [4] [µM] | EC50 [5] [µM] | fraction unbound at 2.333 h [6] | blood plasma ratio at 11 min (in vivo [7]) | remaining at 1.5 h (in vivo [8]) [%] | Structure (SMILES)
4 | > 10 | > 10 | > 10 | > 10 | > 10 | – | – | – | Fc1ccccc1N1CCN(Cc2ccn3c(CC4CC4)nnc3c2C(F)(F)F)CC1
5 | > 10 | > 10 | > 10 | > 10 | > 10 | – | – | – | Fc1ccc(N2CCN(Cc3cc(C(F)(F)F)cn4c(CC5CC5)nnc34)CC2)c(F)c1
6 | > 1 | > 1 | > 1 | > 1 | > 1 | – | – | – | O=C(c1cnc2c(cnn2CC2CC2)c1C(F)(F)F)N1CCN(c2ccc(F)cc2F)CC1
